# Source: PubChem BioAssay (several laboratories)
# procasp3 activ = activators of human procaspase-3 D3A mutant, primary screen, biochemical, absorbance, PC-3 D3A mutant, single concentration. recombinant procaspase-3 D3A, Ac-DEVD-pNA absorbance 405 nm. activation, % at 8.5 µM. 330,000 compounds, 0.11% hits;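 active means activation above the mean of all tested compounds plus 3 SD, cut at about 21% in these data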;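 further: 0% = DMSO alone and 100% = DMSO wells spiked with extra 5 µM PC-3 D3A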
# Target sequence (P42574 whole entry D9A/D28A/D175A): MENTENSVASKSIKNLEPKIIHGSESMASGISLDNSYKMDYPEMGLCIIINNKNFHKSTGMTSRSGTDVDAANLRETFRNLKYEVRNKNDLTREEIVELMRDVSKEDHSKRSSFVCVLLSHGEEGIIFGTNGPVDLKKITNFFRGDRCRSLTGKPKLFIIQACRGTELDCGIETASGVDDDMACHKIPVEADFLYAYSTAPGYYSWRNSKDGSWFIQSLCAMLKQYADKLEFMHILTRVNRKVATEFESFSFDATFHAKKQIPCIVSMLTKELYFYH
#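 material = Procaspase-3 D3A mutant | probe or stimulus = Ac-DEVD-pNA | compound = single dose, 8.5 µM nominal compound, 0.8% DMSO | timing = 1 h preincubation, 2 h reaction | measured by = 405 nm absorbance of p-nitroaniline, reads at 0 and 120 min | benchmarks = DMSO-only low control, 5 µM PC-3 D3A high control | repeats = singlicate, each compound tested once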
# GSTO1 inh = inhibitors of recombinant GSTO1, primary screen, counter-screen for RBBP9 inhibitor project, biochemical, fluorescence polarization; Glutathione S-transferase omega-1 (Homo sapiens), P78417; AID 1974, 2009; activity-based probe fluorescence polarization; inhibition, % at 5.96 µM; 300,000 compounds, 1.1% hits;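 active means inhibition above the campaign mean inhibition plus 3 SD, cut at about 35% in these data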;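 further: 0% = GSTO1-1 with DMSO and 100% = wells lacking GSTO1-1 enzyme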
# ZTA counter = blocks Epstein-Barr virus ZTA, an EBNA-1 counter-screen; AID 2234; 320,000 compounds, 0.15% hits; ZTA-DNA binding, fluorescence polarization; P03206; inhibition, % at 11 µM; in the data active means inhibition above about 33%
# proCasp7 act = procaspase-7 activators, primary screen, counter-screen for procaspase-3 activator project, biochemical, absorbance, HTS, human | Caspase-7 (Homo sapiens), P55210 | 330,000 compounds, 0.093% hits | recombinant procaspase-7, Ac-DEVD-pNA absorbance 405 nm; D23A/D198A/D206A triple mutant, cannot self-cleave; scale: DMSO 0, 5 µM enzyme 100 | activation, % at 8.5 µM;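 active means percent activation above the screen-wide mean plus 3 SD, cut at about 25% in these data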
#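 Replicates: singlicate. Assay system: Procaspase-7 triple mutant (PC-7 D3A). Signal: 405 nm absorbance of p-nitroaniline. Times: 1 h preincubation, 2 h reaction. Buffer or medium: Zinc-free HEPES pH 7.4 with 300 mM NaCl, 0.01% Triton X-100. Also added: DEVD-pNA substrate. Benchmarks: DMSO wells as 0%, DMSO with 5 µM added PC-7 as 100%.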
# Apaf1 inhib = inhibitors of human Apaf-1 apoptosome, primary screen, biochemical, DEVD-Rh110 fluorescence, uHTS; reconstituted apoptosome caspase-3 activity; inhibition, % at 20 µM; 330,000 compounds, 0.71% hits; active means inhibition of at least 40% at 20 µM;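 further: plate controls were DMSO wells for no effect and DEVD-CHO caspase inhibitor wells for full effect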
#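 Assay system – apoptosome proteins · Medium – Hepes buffer, pH 7.5 · Also added – cytochrome c with DEVD-Rh110 · Timing – 30 min compound preincubation, 50 min activation, room temperature · Detection – Rh110 fluorescence, excitation 480 nm, emission 540 nm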
# EBNA-1 inh = EBNA-1 DNA-binding inhibitors, primary screen, biochemical, fluorescence polarization | inhibition, % at 14.8 µM | 300,000 compounds, 0.34% hits; in the data active means inhibition above about 28%
# Numbers without * were called inactive; x = no result shown. Only some compounds are listed: those with a hit (about 1.8% of all), similar ones and a draw of the others.
SMILES,procasp3 activ,GSTO1 inh,ZTA counter,proCasp7 act,Apaf1 inhib,EBNA-1 inh
CNC(=O)C(=O)NCC1OCCCN1S(=O)(=O)c1ccc(F)cc1C (configuration not stated),2,5,5,2,4,-4
COc1ccc(/C=N\NC(=O)c2cc(O)c(O)c(O)c2)cc1CN1CCN(c2ccc(F)cc2)CC1,-21,52*,3,-22,x,5
COc1ccc(OC)c(CCNC(=O)CCC(=O)N2CCOc3ccc(C)cc32)c1,3,1,-2,-1,16,0
O=[N+]([O-])c1cc(/C=N\Nc2nc(-c3ccccc3)cs2)ccc1O,-15,63*,6,-10,13,-2
CCCCN(C(=O)C(C)Oc1cccc(Cl)c1)c1c(N)n(CCC)c(=O)[nH]c1=O (configuration not stated),-4,2,10,11,-9,-5
O=C(NCC1OCCc2ccccc21)c1ccc(NC(=O)c2cccc(Br)c2)cc1 (configuration not stated),-2,1,-12,7,9,30*
Cc1ccc2nc(NC(=O)CSCC(=O)OCC(=O)c3ccc(Br)cc3)sc2c1,2,-2,8,-4,9,30*
C=CCn1c(N)c(C(=O)Nc2cccc(C)c2)c2nc3ccccc3nc21,-23,17,9,-14,48*,-6
O=C(O)c1cc(-c2ccc(/C=N/NC(=S)Nc3ccccc3)o2)ccc1Cl,-24,48*,-19,-18,9,8
CCNc1c2c3c(cccc3n(C)c1=O)C(=O)c1ccccc1-2,-6,42*,7,-11,10,6
CN(C)c1nc(-c2ccccc2)cc(C(F)(F)F)c1C#N,16,9,4,14,23,-8
O=C(NCCNc1ccc2ccccc2c1)c1cccn2c(=O)c3sccc3nc12,-2,9,4,-9,51*,-7
CC(C)c1cc(Nc2cccc(O)c2)cc(C(C)C)c1O,-4,42*,11,-11,16,-7
CC(C)(C)N1C(=O)c2ccc(C(=O)O)cc2C1=O,-2,2,13,-1,19,2
O=C(CCNS(=O)(=O)c1ccc(OC(F)(F)F)cc1)NCCc1c[nH]c2ccccc12,4,x,22,-8,-6,x
O=C1c2ccccc2-c2cccc(C(=O)N3CCCCC3)c21,-4,7,-1,8,-12,2
O=C(Cn1nnc(-c2ccccc2)n1)NCc1ccco1,4,1,3,2,1,-3
O=[N+]([O-])c1ccc(N/N=C/c2cccc(O)c2O)c(S(=O)(=O)N2CCOCC2)c1,-13,46*,11,-13,8,13
CC1CCN(S(=O)(=O)c2ccc(NC(=O)c3ccncc3)cc2)CC1,1,0,1,9,24,-10
Nc1c(S(=O)(=O)c2cccs2)c2nc3ccccc3nc2n1CCc1ccccc1,6,1,-4,5,71*,2
Nc1ccccc1C(=O)/C=C/c1ccc2c(c1)OCO2,-1,2,8,-6,13,-14
CCC(Sc1nc2ccccc2o1)C(=O)Nc1nnc(C)s1 (configuration not stated),-4,44*,-8,1,7,-9
Cc1ccc(C)c(NC(=O)CCc2nnc3ccc(NCc4ccco4)nn23)c1,-9,4,9,-8,-4,10
COc1ccc(C)cc1N(CC(=O)N1CCCCCC1)S(=O)(=O)c1ccc(C)cc1,2,4,-5,0,6,0
